Results reported in paper PMC9468506 (Current Research in Food Science, 2022).
≈ marks a conversion by molar mass, not a printed value. Like-named read-outs stand apart in the source and are kept apart here.

Experiments:
anti-PBZ mAb = test: TRFMs-LFIA competitive lateral flow immunoassay with anti-PBZ mAb immunoprobe; assay type: binding, mouse; conditions: for IC50: TRFMs-LFIA, coating antigen PBZ-2-BSA, optimal conditions; for CR: cross reactivity = IC50 (PBZ)/IC50 (structural analogue) x 100
How it was run: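 Anti-analyte mAb coupled by EDC/NHS to carboxylated time-resolved fluorescent microspheres, activated in MES pH 6.0. Nitrocellulose strip has a T line of coating antigen (2 mg/mL) and a C line of goat anti-mouse IgG (0.16 mg/mL). Probe (7.5 μg/mL stock) and 100 μL standard are premixed 3 min, then the strip is dipped 3 min. The T/C fluorescence ratio gives B/B0 against log concentration. IC50 is taken at 50% B/B0, and CR = IC50 (analyte)/IC50 (analogue) × 100.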

[1] = tested on: anti-PBZ antibody (mAb or pAb); conditions: icELISA, cited from earlier work
anti-PBZ pAb = conditions: TRFIA, water and soil, ref Liu et al. (2016); cited from earlier work

Row | Compound | IC50 (anti-PBZ mAb) [µg/mL] | CR (anti-PBZ mAb) [%] | IC50 ([1]; mAb, soil, ref Jin (2019)) [µg/mL] | IC50 ([1]; mAb, wheat, ref Cao et al. (2014)) [µg/mL] | IC50 ([1]; pAb, fruits, ref Ouyang et al. (2020)) [µg/mL] | IC50 ([1]; pAb, water and soil, ref Wang (2016)) [µg/mL] | IC50 (anti-PBZ pAb) [µg/mL]
1 | CC(C)(C)C(=O)C(Oc1ccc(Cl)cc1)n1cncn1 (stereo not drawn) [Triadimefon] | 0.44371 (≈ 1.51 µM) | 2.10 |  |  |  |  | 
2 | Diniconazole | >10 | <0.1 |  |  |  |  | 
3 | CC(C)(C)C(O)C(Oc1ccc(Cl)cc1)n1cncn1 (stereo not drawn) [Triadimenol] | 0.92421 (≈ 3.12 µM) | 1.01 |  |  |  |  | 
4 | CCCCC(O)(Cn1cncn1)c1ccc(Cl)cc1Cl (stereo not drawn) [Hexaconazole] | >10 | <0.1 |  |  |  |  | 
5 | CC(C)(C)[C@@H](O)[C@@H](Cc1ccc(Cl)cc1)n1cncn1 [Paclobutrazol] |  | 100 | 0.0116 (≈ 0.0395 µM) | 0.0087 (≈ 0.0296 µM) | 0.01326 (≈ 0.0451 µM) | 0.02135 (≈ 0.0727 µM) | 0.00109 (≈ 0.00371 µM)
6 | CC(C)(C)C(O)(CCc1ccc(Cl)cc1)Cn1cncn1 (stereo not drawn) [Tebuconazole] | >10 | <0.1 |  |  |  |  | 
7 | CC(C)(C)C(O)/C(=C\c1ccc(Cl)cc1)n1cncn1 (stereo not drawn) [Uniconazole] | 3.81516 (≈ 13.1 µM) | 0.25 |  |  |  |  | 
